Published values pooled from the literature.
Lines come from different studies, so protocols differ.
FLT3 N841I: Receptor-type tyrosine-protein kinase FLT3 (FLT3, Homo sapiens, UniProt P36888, N841I)
FLT3 D835H: Receptor-type tyrosine-protein kinase FLT3 (FLT3, Homo sapiens, UniProt P36888, D835H)
FLT3: Receptor-type tyrosine-protein kinase FLT3 (FLT3, Homo sapiens, UniProt P36888)
FLT3 K663Q: Receptor-type tyrosine-protein kinase FLT3 (FLT3, Homo sapiens, UniProt P36888, K663Q)
FLT3 D835V/ITD: Receptor-type tyrosine-protein kinase FLT3 (FLT3, Homo sapiens, UniProt P36888, D835V/ITD)
FLT3 D835Y: Receptor-type tyrosine-protein kinase FLT3 (FLT3, Homo sapiens, UniProt P36888, D835Y)
FLT3 D835V: Receptor-type tyrosine-protein kinase FLT3 (FLT3, Homo sapiens, UniProt P36888, D835V)
FLT3 R834Q: Receptor-type tyrosine-protein kinase FLT3 (FLT3, Homo sapiens, UniProt P36888, R834Q)
FLT3 autoinhibited: Receptor-type tyrosine-protein kinase FLT3, autoinhibited (FLT3, Homo sapiens, UniProt P36888)

| SMILES | target | test | conditions | remaining binding [%] |
| --- | --- | --- | --- | --- |
| O=C(c1ccc(Nc2ncc(Cl)c(-c3ccc(Cl)s3)n2)cc1)N1CCC(N2CCCC2)CC1 | FLT3 N841I | binding, competition with immobilised ligand | 1 µM | 0.4 |
| c1cncc(-c2cccc(Nc3nccc(NC4CCCCC4)n3)c2)c1 | FLT3 D835H | binding, competition with immobilised ligand | 10 µM | 1.6 |
| COc1cnc(Nc2cccc(S(N)(=O)=O)c2)nc1N1CCN(c2ccccc2)CC1 | FLT3 | binding, competition with immobilised ligand | 1 µM | 36 |
| CN1CCN(c2ccc(Nc3nccc(-c4ccccc4)n3)cc2C(F)(F)F)CC1 | FLT3 K663Q | binding | 10 µM | 0.35 |
| O=C(NC1CCC1)c1ccc2nc(-c3cccc(NS(=O)(=O)NCCN4CCCCC4)c3)cn2c1 | FLT3 D835V/ITD | cell-free assay, competition with immobilised ligand | 10 µM | 37 |
| COc1ccnn2ncc(-c3ccnc(N(C)C)n3)c12 | FLT3 D835Y | binding | 1 µM | 97 |
| C[C@@H](c1ccc(-n2cnc3c(N)ncnc32)cc1)N1CCc2nn(C)c(Cc3ccccc3)c2C1=O | FLT3 N841I | binding, competition with immobilised ligand | 0.1 µM | 97 |
| O=C(NCCCN1CCOCC1)c1ccc(Nc2ncc(Cl)c(-c3ccc(Cl)s3)n2)cc1 | Receptor-type tyrosine-protein kinase FLT3 (FLT3, Homo sapiens, UniProt P36888, ITD) | binding, competition with immobilised ligand | 1 µM | 0.75 |
| N[C@H]1CCN(c2nccc(-c3cnn4ncccc34)n2)C1 | FLT3 K663Q | binding | 1 µM | 100 |
| Nc1ncc2c(n1)-c1c([nH]c3ccc(C#CC4CC4)cc13)CCCC2 | FLT3 D835V | binding, competition with immobilised ligand | 1 µM | 92 |
| F[C@@H]1CCN(c2nccc(-c3cnn4ncccc34)n2)C1 | FLT3 D835V | binding | 1 µM | 84 |
| C[C@H](c1ccc(F)cc1)N(Cc1cccc(C(=O)O)c1)C(=O)c1cnc2ccccc2c1 | FLT3 D835V | cell-free assay, competition with immobilised ligand | 1 µM | 98 |
| O=C(c1ccc(Nc2ncc(Cl)c(-c3cc4ccccc4s3)n2)cc1)N1CCC(N2CCCC2)CC1 | FLT3 D835V | binding, competition with immobilised ligand | 1 µM | 1.3 |
| CCN1CCN(Cc2ccc(C(=O)Nc3ccc(C)c(Oc4ccc5c(c4)CC(=O)N5)c3)cc2C(F)(F)F)CC1 | FLT3 K663Q | binding, competition with immobilised ligand | 1 µM | 45 |
| O=C(NCCCN1CCOCC1)c1ccc(Nc2nccc(-c3cc4ccccc4s3)n2)cc1 | FLT3 D835H | binding, competition with immobilised ligand | 1 µM | 30 |
| NS(=O)(=O)c1cc(NC(=O)Cc2ccccc2)ccc1Oc1cccc(Cl)c1 | FLT3 K663Q | cell-free assay, competition with immobilised ligand | 1 µM | 99 |
| CN1CCN(c2ccc(Nc3nccc(-c4cccc([N+](=O)[O-])c4)n3)cc2C(F)(F)F)CC1 | FLT3 K663Q | binding | 10 µM | 0.2 |
| O=C(Nc1c[nH]nc1C(=O)NC1CCNCC1)c1cc(F)cc(F)c1 | FLT3 | binding, competition with immobilised ligand | 1 µM | 100 |

| SMILES | target | test | conditions | remaining binding [%] |
| --- | --- | --- | --- | --- |
| CN(c1nccc(-c2cnn3ncccc23)n1)C1CC1 | FLT3 R834Q | binding | 1 µM | 100 |
| O=C(NCCCC1CCCCC1)c1ccc(CNC(=O)c2cnn(-c3ccccc3)c2C(F)(F)F)cc1 | FLT3 R834Q | cell-free assay, competition with immobilised ligand | 0.1 µM | 100 |
| COc1cnc(Nc2cccc(S(N)(=O)=O)c2)nc1N1CCN(c2ccccc2)C(=O)C1 | FLT3 K663Q | binding, competition with immobilised ligand | 1 µM | 87 |
| O=c1nc(-c2ccccn2)sc2ccccc12 | FLT3 | binding, competition with immobilised ligand | 1 µM | 93 |
| O=C(NCC1CCOCC1)c1n[nH]cc1NC(=O)c1c(F)cccc1F | FLT3 D835Y | binding, competition with immobilised ligand | 1 µM | 89 |
| C[C@@H]1CN(c2ccc3ncc(-c4ccc5[nH]nc(C6CC6)c5c4)n3n2)C[C@H](C)O1 | FLT3 | binding, competition with immobilised ligand | 0.5 µM | 3 |
| C=CC(=O)N1CCC(C(=O)NCC(=O)N2CCN(c3nc(-c4cnc(N)nc4C(F)F)nc(N4CCOCC4)n3)CC2)CC1 | FLT3 D835V | binding, competition with immobilised ligand | 1 µM | 61 |
| CNC(=O)[C@@H]1CC[C@@H](n2c(-c3ccc4cnccc4c3)nc3ccc(C(=O)NCc4cccc(C(N)=O)c4)cc32)C1 | FLT3 N841I | binding, competition with immobilised ligand | 1 µM | 100 |
| Cc1cnc(Nc2ccc(C(=O)N3CCC(N4CCCC4)CC3)cc2)nc1-c1cc2ccccc2s1 | FLT3 D835V/ITD | binding, competition with immobilised ligand | 1 µM | 0.9 |
| Cc1noc([C@H]2C[C@@H](c3ccc(C(F)(F)F)cc3)CN(C(=O)N3CCS(=O)(=O)C3)C2)n1 | FLT3 autoinhibited | cell-free assay, competition with immobilised ligand | 1 µM | 100 |
| COc1ncc2cc3ccccc3nc2c1C#N | FLT3 D835Y | cell-free assay, competition with immobilised ligand | 5 µM | 92 |
| O=C(Nc1cnc(Oc2ccc(F)cc2)nc1)N1CCc2ncccc2[C@@H]1c1ccc(F)cc1 | FLT3 autoinhibited | cell-free assay, competition with immobilised ligand | 1 µM | 90 |
| C[C@@H]1CCN(c2nccc(-c3cnn4ncccc34)n2)C1 | FLT3 R834Q | binding | 1 µM | 71 |
| Cc1c(NC(=O)c2cc(C(N)=O)nc3cc(F)ccc23)c(C(F)(F)F)nn1Cc1ccc(C(C)(C)C)cc1 | FLT3 R834Q | cell-free assay, competition with immobilised ligand | 1 µM | 100 |
| c1cnn2ncc(-c3ccnc(N4CCC45COC5)n3)c2c1 | FLT3 D835H | binding | 1 µM | 64 |
| CO[C@@H](C)c1c(Nc2ccc([C@H](N(C)C(=O)C3CCS(=O)(=O)CC3)C(F)(F)F)cc2)cnc2cc(Cl)nn12 | FLT3 D835Y | cell-free assay, competition with immobilised ligand | 1 µM | 59 |
| CN(C)c1nccc(-c2cnc3ncccn23)n1 | FLT3 D835V | binding | 1 µM | 68 |
| O=C(c1ccc(Nc2nccc(-c3cc4ccccc4s3)n2)cc1)N1CCC(N2CCCC2)CC1 | FLT3 D835H | binding, competition with immobilised ligand | 1 µM | 29 |
